Each structure is given as a SMILES string.

Experiment [1] is described as follows: Inhibition of glyceraldehyde-3-phosphate dehydrogenase in Trypanosoma brucei. A digest of the protocol:
(§1)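 Enzyme sources: human erythrocyte GAPDH, glycosomal GAPDH from T. brucei, and glycosomal GAPDH from L. mexicana. IC50 is the inhibitor concentration at which 50% of enzyme activity remains. Poorly soluble compounds were not tested above their solubility limit, and the remaining activity at that level was recorded instead.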

Experiment [2] is described as follows: TInhibition of glyceraldehyde-3-phosphate dehydrogenase in Leishmania mexicana. A digest of the protocol: as §1
The target in experiment [3] is Glyceraldehyde-3-phosphate dehydrogenase (Homo sapiens, UniProt P04406). Description: Inhibition of Glyceraldehyde-3-phosphate dehydrogenase in human erythrocytes. The class given is cell-based. A digest of the protocol: as §1
Sequence of Glyceraldehyde-3-phosphate dehydrogenase (P04406 whole entry): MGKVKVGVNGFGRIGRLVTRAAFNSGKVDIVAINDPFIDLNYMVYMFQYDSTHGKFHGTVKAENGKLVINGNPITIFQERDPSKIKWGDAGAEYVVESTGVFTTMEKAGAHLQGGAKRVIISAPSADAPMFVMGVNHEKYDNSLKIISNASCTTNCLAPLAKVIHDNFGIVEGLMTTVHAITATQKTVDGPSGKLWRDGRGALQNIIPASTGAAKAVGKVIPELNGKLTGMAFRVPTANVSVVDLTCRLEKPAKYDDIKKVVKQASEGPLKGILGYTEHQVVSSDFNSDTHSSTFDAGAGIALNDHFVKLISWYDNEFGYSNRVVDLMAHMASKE

For the molecule `Nc1ncnc2c1ncn2CCNC(=O)c1cccc(Cl)c1`, the IC50 in experiment [1] and in experiment [2] was > 4 mM throughout.

Take `Nc1ncnc2c1ncn2CCNC(=O)c1cccc(F)c1`: the IC50 in experiment [1] and in experiment [2] was > 4 mM in each case.

Turning to `NCCn1c(-c2cccs2)nc2c(N)ncnc21`, the IC50 in experiment [3] stood at 1.8 mM; in experiment [1], 1.8 mM; in experiment [2] it was 1.6 mM.

Take `Nc1ncnc2c1ncn2[C@@H]1CCC[C@H]1NC(=O)c1cccc(Br)c1`: the IC50 in experiment [3] worked out at 1.5 mM; in experiment [1], 1.5 mM; in experiment [2], 0.7 mM.

As to `Cc1ccc(C(=O)NCCn2cnc3c(N)ncnc32)cc1`, the IC50 in experiment [1] was > 2 mM; in experiment [2] it was > 4 mM.

Turning to `Nc1ncnc2c1nc(-c1cccs1)n2[C@@H]1O[C@H](CO)[C@@H](O)[C@H]1O`, the IC50 in experiment [3] is 1.3 mM; in experiment [1] it was 0.6 mM; in experiment [2] it was 0.5 mM.

As for `COc1cccc(C(=O)N[C@@H]2[C@H](O)[C@@H](CO)O[C@H]2n2cnc3c(N)ncnc32)c1`, the results for the IC50 in experiment [3], in experiment [1] and in experiment [2] were > 10 mM, 2.2 mM and 0.3 mM, respectively.

For the molecule `COc1nc2c(N)ncnc2n1[C@@H]1O[C@H](CO)[C@@H](O)[C@H]1NC(=O)c1ccccc1`, the IC50 in experiment [3] was > 10 mM; in experiment [1] it was 9 mM; in experiment [2] it was 9 mM.

Turning to `Nc1ncnc2c1nc(-c1cccs1)n2[C@@H]1O[C@H](CO)[C@@H](O)[C@H]1NC(=O)c1ccccc1`, the IC50 in experiment [3] is 1.2 mM; in experiment [1], 1.2 mM; in experiment [2] it was 0.5 mM.

On to `Nc1ncnc2c1ncn2[C@@H]1O[C@H](CO)[C@@H](O)[C@H]1NCc1ccccc1`, for which the IC50 in experiment [3], in experiment [1] and in experiment [2] was > 10 mM throughout.

Regarding `Nc1ncnc2c1ncn2[C@@H]1O[C@H](CO)[C@@H](O)[C@H]1NC(=O)c1ccc2[nH]cnc2c1`, the IC50 in experiment [3] was > 10 mM; in experiment [1], 3 mM; in experiment [2], 3 mM.

For `Nc1ncnc2c1ncn2[C@@H]1O[C@H](CO)[C@@H](O)[C@H]1NC(=O)c1cccc(Cl)c1`, the IC50 in experiment [3] was > 2 mM; in experiment [1] it was 0.5 mM; in experiment [2] it was 0.2 mM.

Regarding `CCOc1cccc(C(=O)N[C@@H]2[C@H](O)[C@@H](CO)O[C@H]2n2cnc3c(N)ncnc32)c1`, the IC50 in experiment [3] is 0.6 mM; in experiment [1] it was 0.5 mM; in experiment [2], 0.4 mM.

For the molecule `Nc1ncnc2c1ncn2[C@@H]1O[C@H](CO)[C@@H](O)[C@H]1NC(=O)c1ccc(-c2ccccc2)cc1`, the IC50 in experiment [3] was 0.4 mM; in experiment [1] it was 0.2 mM; in experiment [2], 0.2 mM.

Regarding `Nc1ncnc2c1ncn2[C@@H]1O[C@H](CO)[C@@H](O)[C@H]1NC(=O)c1ccc2cccnc2c1`, the IC50 in experiment [3] was > 2 mM; in experiment [1], 1 mM; in experiment [2], 0.5 mM.

Consider `CC(C)COC(=O)N[C@@H]1[C@H](O)[C@@H](CO)O[C@H]1n1cnc2c(N)ncnc21`, for which the IC50 in experiment [3], in experiment [1] and in experiment [2] was > 10 mM in each case.

In the case of `COc1cccc(C(=O)N[C@@H]2[C@H](O)[C@@H](CO)O[C@H]2n2cnc3c(N)nc(C)nc32)c1`, the IC50 in experiment [3], in experiment [1] and in experiment [2] was > 10 mM each time.

With `Nc1ncnc2c1nc(Br)n2[C@@H]1O[C@H](CO)[C@@H](O)[C@H]1NC(=O)c1ccccc1`, the IC50 in experiment [3] was > 10 mM; in experiment [1], 6.3 mM; in experiment [2], 3 mM.

As for `Cc1nc(N)c2[nH]cnc2n1`, the 50% inhibitory concentration (IC50) in experiment [3] was > 10 mM; in experiment [1], 8 mM; in experiment [2], 6 mM.

As for `Nc1ncnc2c1nc(-c1cccs1)n2CCNCc1ccccc1`, the 50% inhibitory concentration (IC50) in experiment [3] came out at 0.6 mM; in experiment [1], 0.5 mM; in experiment [2] it was 0.4 mM.

As to `Nc1ncnc2c1ncn2[C@@H]1CCC[C@H]1NC(=O)c1ccccc1`, the IC50 in experiment [1] and in experiment [2] was > 4 mM throughout.

With `COc1cccc(C(=O)N[C@@H]2CCC[C@H]2n2cnc3c(N)ncnc32)c1`, the 50% inhibitory concentration (IC50) is > 4 mM in experiment [1] and > 5 mM in experiment [2].

Regarding `Nc1ncnc2c1ncn2[C@@H]1CCC[C@H]1NC(=O)c1cccc(Cl)c1`, the IC50 was > 4 mM in experiment [1] and > 2 mM in experiment [2].

As to `Nc1ncnc2c1nc(Sc1ncccn1)n2C1O[C@H](CO)[C@@H](O)[C@H]1O` (stereo partly drawn), the IC50 in experiment [3] was 8 mM; in experiment [1], 2 mM; in experiment [2], 4 mM.

For `Nc1ncnc2c1ncn2C1O[C@H](CNC(=O)C(c2ccccc2)c2ccccc2)[C@@H](O)[C@H]1O` (stereo partly drawn), the IC50 in experiment [3], in experiment [1] and in experiment [2] was 0.25 mM throughout.

As for `Nc1ncnc2c1nc(SC1CCCCC1)n2C1O[C@H](CO)[C@@H](O)[C@H]1O` (stereo partly drawn), the IC50 in experiment [3] is > 2 mM; in experiment [1], > 1 mM; in experiment [2], > 2 mM.

Take `CCc1ccc(-c2ccc(C(=O)NC[C@H]3OC(n4cnc5c(N)ncnc54)[C@H](O)[C@@H]3O)cc2)cc1` (stereo partly drawn): the IC50 was > 2 mM in experiment [3], > 1 mM in experiment [1] and 0.75 mM in experiment [2].

As to `Nc1ncnc2c1ncn2[C@@H]1O[C@H](CO)[C@@H](O)[C@H]1O` [ADENOSINE], the IC50 in experiment [3] was found to be 35 mM; in experiment [1], 100 mM; in experiment [2], 50 mM.

Values taken from ChEMBL document CHEMBL1128560, “Synthesis and structure-activity relationships of analogs of 2'-deoxy-2'-(3-methoxybenzamido)adenosine, a selective inhibitor of trypanosomal glycosomal glyceraldehyde-3-phosphate dehydrogenase” (J Med Chem, 1995).
